# Measurements gathered from unrelated publications.
# Compare with care: the assays were run in different laboratories.
# Target: Serine/threonine-protein kinase PAK 5 (PAK5, Homo sapiens, UniProt Q9P286)
SMILES,assay,setting,remaining binding [%]
COc1cnc(Nc2cccc(S(N)(=O)=O)c2)nc1N1CCN(c2ccccc2)CC1,"binding, competition with immobilised ligand",1 µM,69
CN(CCCC(F)(F)F)c1nccc(-c2cnn3ncccc23)n1,binding,1 µM,100
COc1ccc2c(c1)O[C@H](c1ccc(OC)c(OC)c1)C[C@@H]2NC(=O)C1(c2ccc3c(c2)OC(F)(F)O3)CC1,"cell-free assay, competition with immobilised ligand",1 µM,100
O=C(NCC1CCOCC1)c1n[nH]cc1NC(=O)c1c(F)cccc1F,"binding, competition with immobilised ligand",1 µM,79
O=C(c1ccc(Nc2nccc(-c3cc4ccccc4s3)n2)cc1)N1CCC(N2CCCC2)CC1,"binding, competition with immobilised ligand",1 µM,79
CNC(=O)[C@@H]1CC[C@@H](n2c(-c3ccc4cnccc4c3)nc3ccc(C(=O)NCc4cccc(C(N)=O)c4)cc32)C1,"binding, competition with immobilised ligand",1 µM,100
FC(F)(F)Oc1cccc(-c2cnc3ccc(-c4ccncc4)nn23)c1,"cell-free assay, competition with immobilised ligand",5 µM,43
O=C(c1ccc(Nc2ncc(Cl)c(-c3cc4ccccc4s3)n2)cc1)N1CCC(N2CCCC2)CC1,"binding, competition with immobilised ligand",1 µM,77
CCN1CCN(Cc2ccc(C(=O)Nc3ccc(C)c(Oc4ccc5c(c4)CC(=O)N5)c3)cc2C(F)(F)F)CC1,"binding, competition with immobilised ligand",1 µM,86
CS(=O)(=O)N1CCCC(NC(=O)[C@H](CCC2CCCCC2)NC(=O)c2ccc(CNc3ncnc4c3nnn4-c3ccccc3)cc2)C1 (stereo partly drawn),"cell-free assay, competition with immobilised ligand",0.1 µM,100
C[C@@H](c1ccc(-n2cnc3c(N)ncnc32)cc1)N1CCc2nn(C)c(Cc3ccccc3)c2C1=O,"binding, competition with immobilised ligand",0.1 µM,69
c1cnn2ncc(-c3ccnc(N4CCC45COC5)n3)c2c1,binding,1 µM,85
CN(C)c1ncnc(-c2ccc3nc(Nc4cc(CN5CCN(C(=O)CC(F)(F)F)CC5)ccn4)[nH]c3c2)c1Cl,"cell-free assay, competition with immobilised ligand",1 µM,85
CN(C)c1nccc(-c2cnn3ncccc23)n1,binding,1 µM,92
CS(=O)(=O)c1cc(C2(NC(=O)c3cncc4c3cnn4-c3ccc(F)cc3)CC2)ccn1,"cell-free assay, competition with immobilised ligand",1 µM,100
Cc1cnn2ncc(-c3ccnc(N(C)C)n3)c2c1,binding,1 µM,0
C[C@@H]1CN(c2cc(-c3n[nH]c4ccc(OC5(C)CC5)cc34)ncn2)C[C@H](C)O1,"cell-free assay, competition with immobilised ligand",0.1 µM,86
N[C@@H]1CCN(c2nccc(-c3cnn4ncccc34)n2)C1,binding,1 µM,78
Cc1cnc(Nc2ccc(C(=O)N3CCC(N4CCCC4)CC3)cc2)nc1-c1cc2ccccc2s1,"binding, competition with immobilised ligand",1 µM,68
COc1ccc2c(O[C@@H]3C[C@H]4C(=O)N[C@]5(C(=O)O)CC5/C=C\CCCCC[C@H](NC(=O)OC5CCCC5)C(=O)N4C3)cc(-c3csc(NC(=O)C(C)C)n3)nc2c1C (stereo partly drawn),"cell-free assay, competition with immobilised ligand",1 µM,100
C[C@@H]1CCN(c2nccc(-c3cnn4ncccc34)n2)C1,binding,1 µM,90
